Screening data (PubChem)
An excerpt weighted towards active compounds, which were near 3.2% of everything screened.
DENV2 CPE rescue: protects cells from dengue virus 2 cytopathic effect; DENV2-infected cells, cytopathic effect rescue, plate reader; CPE inhibition, % at 9.99 µM; actives 1.7% (n = 350,000); in the data active means CPE inhibition above about 20%, passing the limit was not always enough; inconclusive means no clear call, values can overlap the other calls; tested in BHK-21 cells;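 further: 0% = median of neutral control wells and 100% = median of positive control wells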
MLL AF4-AF9 inh: inhibitors of human MLL-AF4/AF9 interaction. P42568. AlphaScreen, biotin-AF4 peptide binding to FLAG-AF9. inhibition, % at 10 µM. actives 0.47% (n = 350,000);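 active means every replicate reaching a set inhibition limit, whatever the replicate mean, cut at about 25% in these data; inconclusive means mean inhibition reaches that limit but some replicates miss it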;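 further: 0% = plate neutral control median and 100% = total signal loss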
Target sequence (P42568 whole entry, looked up): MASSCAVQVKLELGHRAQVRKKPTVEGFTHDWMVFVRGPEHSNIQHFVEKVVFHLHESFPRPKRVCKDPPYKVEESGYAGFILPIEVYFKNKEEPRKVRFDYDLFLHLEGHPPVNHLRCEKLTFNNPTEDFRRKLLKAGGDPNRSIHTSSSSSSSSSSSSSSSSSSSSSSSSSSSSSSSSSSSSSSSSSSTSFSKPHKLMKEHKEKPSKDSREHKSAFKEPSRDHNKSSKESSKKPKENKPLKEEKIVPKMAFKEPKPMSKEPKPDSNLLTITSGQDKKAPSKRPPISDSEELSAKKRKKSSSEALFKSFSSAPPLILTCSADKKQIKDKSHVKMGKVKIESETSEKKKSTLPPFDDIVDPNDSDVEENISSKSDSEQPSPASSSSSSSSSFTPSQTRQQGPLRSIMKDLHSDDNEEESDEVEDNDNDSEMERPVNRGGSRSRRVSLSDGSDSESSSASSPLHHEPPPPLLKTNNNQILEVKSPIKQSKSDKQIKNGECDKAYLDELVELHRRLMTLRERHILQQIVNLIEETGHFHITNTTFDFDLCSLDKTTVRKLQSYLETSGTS
PfHsp90 set2: inhibits growth of yeast expressing Plasmodium falciparum Hsp90; AID 504621; S. cerevisiae expressing PfHsp90, BacTiter-Glo ATP, 48 h; yeast lacking PDR1 and PDR3 efflux regulators; actives 0.32% (n = 310,000); inhibition, % at 9.4 µM;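 active means every replicate shows inhibition above about 80%, whatever the replicate mean, limit read from the data; inconclusive means mean inhibition reaches the set limit but some replicate falls short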;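 further: 0% = DMSO neutral controls and 100% = 20 µM radicicol positive controls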
Cneo AK release: Cryptococcus neoformans lysis via adenylate kinase release; AID 651654; lysis activity, % at 15 µM; C. neoformans lysis, adenylate kinase release luminescence, 4 h; normalised: neutral wells 0, clomiphene wells 100; actives 0.2% (n = 360,000);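 active means mean lysis activity across replicates of at least 80%, whatever share of replicates individually reach that level; inactive means mean lysis activity below 80%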
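Assay system: C. neoformans cells. Amount: yeast cell density of 5 × 10^6 cells/mL. Technique: AK luminescence. Buffer or medium: YPD. Times: static 4 h at 37 °C with compound, 1 h detection. Dosing: single-point compound dose. Read-out: lysis from increased AK signal.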
Ecoli rRNA inh: selective bacterial rRNA inhibition in E. coli | E. coli WT GFP vs humanized-ribosome RFP mutants, fluorescence, 24 h; active compounds read low; DMSO median 0, no signal -100 | AID 720706 | GFP signal change (wild-type ribosome), % (concentration not given with the values) | actives 1.6% (n = 350,000);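 active means significant combined selectivity score with lowered wild-type GFP, culture density cut under 30%, mutant RFP and density less affected; inactive means any of these conditions unmet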
S100A4 MyoIIA: blocks human S100A4 binding to myosin IIA peptide; AID 652163; S100A4/TAMRA-MyoIIA peptide fluorescence polarization; inhibition, % at 10.7 µM; P26447; actives 0.14% (n = 360,000);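 active means mean inhibition of at least 70% across replicates, with every replicate also reaching that level; inconclusive means mean inhibition reaches 70% but some replicates fall short; inactive means mean inhibition below 70%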
Target sequence (P26447 whole entry, looked up): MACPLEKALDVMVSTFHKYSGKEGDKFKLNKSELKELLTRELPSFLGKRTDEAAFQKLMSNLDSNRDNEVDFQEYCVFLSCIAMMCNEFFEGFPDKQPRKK
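Material: human S100A4 monomer with TAMRA-labelled myosin IIA peptide; buffer or medium: HEPES pH 7.2 with CaCl2, KCl, NaCl, DTT, Triton; compound dosing: one concentration per compound; schedule: 5 min incubation before reading; benchmarks: neutral control DMSO, positive control TFP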
AlphaScreen intf: interferes with the AlphaScreen assay signal; AC50, µM (series often up to 12 µM), for inactives: top-dose activity change, negative = inhibition; AID 720494; actives 45% (n = 530); shares compounds with MLL AF4-AF9 inh; AlphaScreen interference counter-screen, signal luminescence; cut-off not given, nearly all actives have AC50 up to about 14 µM
* hit, by the source's call; ? = inconclusive; · = no result given.

SMILES	DENV2 CPE rescue	MLL AF4-AF9 inh	PfHsp90 set2	Cneo AK release	Ecoli rRNA inh	S100A4 MyoIIA	AlphaScreen intf
CC(=O)Nc1ccc2c(c1)C(=O)N(C)C[C@H](C)[C@@H](CN(C)C(C)=O)O2	·	·	·	·	0	·	·
COc1ccc(-c2cnc3c(c2)C(=O)N([C@H](C)CO)C[C@H](C)[C@H](CN(C)Cc2cccc(C)c2)O3)cc1	·	·	·	·	-1	·	·
COc1ccccc1NC(=O)N[C@@H]1C=C[C@@H](CC(=O)N[C@@H](C)c2ccccc2)O[C@H]1CO	-4	0	·	-5	-3	-2	·
CO[C@@H]1CN(C)C(=O)c2ccc(NC(=O)Cc3ccccc3)cc2OC[C@H](C)N(C(=O)c2ccccc2F)C[C@@H]1C	0	-8	·	-2	0	-14	·
COC(=O)C1=C(C)NC(C)=C(C(=O)OCC(C)C)C1c1ccccc1[N+](=O)[O-] (stereo not drawn)	-2	38*	57	2	·	-3	11µM*
Cc1cc2c(OCC(O)CNC3CCCCC3)cccc2[nH]1 (stereo not drawn)	-3	29*	5	·	5	-4	-15%
CCCCCC(=O)N1C[C@@H](n2cc(COC(=O)c3ccccc3)nn2)[C@H](O)C[C@@H]1c1ccc(Cl)cc1	9	3	·	-1	-19	15	·
O=C(Nc1ccc(Cl)cc1)NN1CCCCCC1	-4	-11	·	6	-32	-2	·
COc1cc(O)c(C(CCN2CCCCC2)c2ccc(N(C)C)cc2)c(OC)c1 (stereo not drawn)	-2	33*	7	3	3	3	12µM*
O=S(=O)(NCC[C@@H]1CC[C@@H](NS(=O)(=O)c2cccc(F)c2)[C@H](CO)O1)c1cccc(F)c1	?	-1	·	·	0	-25	·
C[C@H](CO)N1C[C@H](C)[C@@H](CN(C)Cc2ccc3c(c2)OCO3)OCCCC[C@H](C)Oc2ccc(NS(=O)(=O)c3cccs3)cc2C1=O	-6	·	·	-3	0	·	·
COc1ccc(S(=O)(=O)Nc2ccc3c(c2)CC(=O)N([C@@H](C)CO)C[C@H](C)[C@@H](CN(C)Cc2ccc4c(c2)OCO4)O3)cc1	2	4	·	3	-39	4	·
COc1cc(NCCCCCCN)c2ncccc2c1OC	-9	43*	-11	·	40	28	-30%
Fc1ccc([C@@H]2CCNC[C@H]2COc2ccc3c(c2)OCO3)cc1	3	34*	-1	2	-58	0	-28%
Cc1c(N=C2C=CC(=O)c3ccccc32)c(=O)n(-c2ccccc2)n1C	·	35*	-5	·	-29	0	-44%
CCOc1ccc2[nH]c(C)c(CN3CCOCC3)c(=O)c2c1	11	6	13	3	7	-2	·
CCNC(=O)C[C@@H]1CC[C@H]2[C@@H](COc3ccc(NC(=O)C4CCOCC4)cc3C(=O)N2C)O1	1	-1	·	51	0	5	·
O=C(c1cnc(Cc2c[nH]c3ccccc23)c(I)c1)N1CCOCC1	5	8	·	-1	8	2	·
O=C1c2ccccc2NC(c2cccc([N+](=O)[O-])c2)N1O (stereo not drawn)	-2	28*	-5	-1	-9	0	11µM*
O=C(CN1CCCC1)N/N=C/c1c(O)ccc2ccccc12	1	38*	-6	0	-2	-3	5.7µM*
CN(C)c1ccc(CNCCC(Cc2ccccc2)c2ccco2)cc1 (stereo not drawn)	4	49*	-108	3	-49	-9	10µM*
S=c1[nH]nc(COc2ccccc2)n1/N=C/c1cccc(Cl)c1Cl	?	-1	-46	7	2	0	·
CCOc1ccc(NCc2cccn2-c2nnc(N3CCC(C(=O)NCCCN4CCCCC4C)CC3)s2)cc1 (stereo not drawn)	0	47*	-24	2	0	22	14µM*
CC(C)C1CC(CCNCc2ccc(N(C)C)cc2)(c2ccccc2)CCO1 (stereo not drawn)	10	39*	-1	3	-37	-1	8.6µM*
COc1cccc(CNc2ccc3[nH]c(=O)[nH]c3c2)c1OCc1ccccc1F	1	41*	-10	1	2	-2	-20%
SMILES	DENV2 CPE rescue	MLL AF4-AF9 inh	PfHsp90 set2	Cneo AK release	Ecoli rRNA inh	S100A4 MyoIIA	AlphaScreen intf
CCN(CC)c1ccc(N=C2C(=O)Nc3ccccc32)cc1	-1	57*	44	0	-2	-16	12µM*
CCN1CCCc2cc(CN(CCN3CCOCC3)C(=S)Nc3cccc(C)c3)ccc21	5	37*	7	17	-4	-4	-22%
COc1ccc(NC(=O)Nc2ccc3c(c2)C(=O)N([C@@H](C)CO)C[C@@H](C)[C@@H](CN(C)Cc2ccc(C(F)(F)F)cc2)O3)cc1	11	9	·	15	0	4	·
CCN(CC)c1ccc(/C=C/c2ccc3ccc(OC)cc3[n+]2CC)cc1	-6	59*	32	-3	-61	100*	5.2µM*
CCC(C)[C@@H](NC(=O)OC(C)(C)C)c1nnc(S(=O)(=O)Cc2cccc(C)c2)o1 (stereo partly drawn)	·	·	121*	·	·	·	·
c1ccc(N=Nc2ccc3cccccc2-3)cc1	-6	77*	-1	-4	-20*	2	1µM*
COc1cccc2c(=O)n(CC(=O)Nc3ccc(F)cc3F)ccc12	-2	3	16	0	4	-5	·
O=C(c1ccco1)n1nc(NCc2ccccc2)nc1NCc1ccccc1	·	·	-135	-3	·	·	·
Cc1nn(CC(O)COc2ccc3c(c2)CCC3)c(C)c1Br (stereo not drawn)	·	·	·	-2	·	·	·
CC(C)Nc1ccc(Nc2ccnc3cc4ccccc4cc23)cc1	-2	84*	-6	·	-61	0	3µM*
O=C(Cc1ccccc1)N1CC(=O)N2[C@H](CO)[C@@H](c3ccc(C#Cc4ccccc4)cc3)[C@H]2C1	1	-4	·	·	-50	12	·
C[C@@H]1CN([C@@H](C)CO)C(=O)c2cc(NC(=O)Cc3ccccc3)ccc2O[C@H]1CN(C)Cc1ccc(C(=O)O)cc1	1	-2	·	-3	2	4	·
C[C@@H]1CN([C@H](C)CO)C(=O)Cc2cc(NC(=O)Cn3cnnn3)ccc2O[C@@H]1CN(C)C(=O)Nc1ccc2c(c1)OCO2	0	-1	·	-2	4	3	·
CC(=O)C1CCCN(C(=O)c2ccc3oc(CCc4ccccc4)nc3c2)C1 (stereo not drawn)	1	-3	-17	-13	-10	0	·
O=C(C[C@H]1C=C[C@@H](NC(=O)NC2CCCC2)[C@@H](CO)O1)NCc1ccc(F)cc1	3	-2	·	-4	-1	17	·
